Experimental data gathered from unrelated publications.
Lines come from different studies, so protocols differ.
Target: Mitogen-activated protein kinase 3 (MAPK3, Homo sapiens, UniProt P27361)

CC1CCCN1c1nccc(-c2cnn3ncccc23)n1 (stereo not shown)  remaining binding (binding; 1 µM): 86%
C[C@@H](c1cccc(C#N)c1)n1cc(Cl)cc(C(N)=O)c1=N  remaining binding (cell-free assay, competition with immobilised ligand; 1 µM): 100%
C[C@H]1CCN(c2nccc(-c3cnn4ncccc34)n2)C1  remaining binding (binding; 1 µM): 83%
CN([C@@H]1CCc2c(CC(=O)O)c3cc(S(C)(=O)=O)ccc3n2C1)S(=O)(=O)c1ccc(F)cc1  remaining binding (cell-free assay, competition with immobilised ligand; 1 µM): 92%
C[C@@H]1CN(c2ccc3ncc(-c4ccc5[nH]nc(C6CC6)c5c4)n3n2)C[C@H](C)O1  remaining binding (binding, competition with immobilised ligand; 50 nM): 100%
N[C@H]1CCN(c2nccc(-c3cnn4ncccc34)n2)C1  remaining binding (binding; 1 µM): 91%
COCCOc1nc(-c2ccc(Cl)nc2)nc2c1CN(C(=O)c1ncn3ccccc13)CC2  remaining binding (cell-free assay, competition with immobilised ligand; 0.1 µM): 89%
CCN1CCN(Cc2ccc(C(=O)Nc3ccc(C)c(Oc4ccc5c(c4)CC(=O)N5)c3)cc2C(F)(F)F)CC1  remaining binding (binding, competition with immobilised ligand; 1 µM): 100%
O=C(c1ccc(Nc2ncc(Cl)c(-c3ccc(Cl)s3)n2)cc1)N1CCC(N2CCCC2)CC1  remaining binding (binding, competition with immobilised ligand; 1 µM): 98%
Cc1c(NC(=O)c2cc(C(N)=O)nc3cc(F)ccc23)c(C(F)(F)F)nn1Cc1ccc(C(C)(C)C)cc1  remaining binding (cell-free assay, competition with immobilised ligand; 1 µM): 100%
O=C(c1ccc(Nc2nccc(-c3cc4ccccc4s3)n2)cc1)N1CCC(N2CCCC2)CC1  remaining binding (binding, competition with immobilised ligand; 1 µM): 100%
CO[C@@H](C)c1c(Nc2ccc([C@H](N(C)C(=O)C3CCS(=O)(=O)CC3)C(F)(F)F)cc2)cnc2cc(Cl)nn12  remaining binding (cell-free assay, competition with immobilised ligand; 1 µM): 100%
CN(C)c1nccc(-c2cnn3ncccc23)n1  remaining binding (binding; 1 µM): 100%
Cc1cnc(Nc2ccc(C(=O)N3CCC(N4CCCC4)CC3)cc2)nc1-c1cc2ccccc2s1  remaining binding (binding, competition with immobilised ligand; 1 µM): 100%
CNC(=O)[C@@H]1CC[C@@H](n2c(-c3ccc4cnccc4c3)nc3ccc(C(=O)NCc4cccc(C(N)=O)c4)cc32)C1  remaining binding (binding, competition with immobilised ligand; 1 µM): 100%
c1cnn2ncc(-c3ccnc(N4CCC45COC5)n3)c2c1  remaining binding (binding; 1 µM): 94%
O=C(NCC1CCOCC1)c1n[nH]cc1NC(=O)c1c(F)cccc1F  remaining binding (binding, competition with immobilised ligand; 1 µM): 100%
COc1cccc(CNC(=O)c2nc3scc(COCc4ccc(C(=O)O)cc4)c3c(=O)[nH]2)c1  remaining binding (cell-free assay, competition with immobilised ligand; 1 µM): 100%
CC(C)(C)c1ccc(-c2nc(CBr)nn2-c2cccc(O)c2)cc1  remaining binding (cell-free assay, competition with immobilised ligand; 10 µM): 91%
F[C@@H]1CCN(c2nccc(-c3cnn4ncccc34)n2)C1  remaining binding (binding; 1 µM): 85%
FC(F)(F)Oc1cccc(-c2cnc3ccc(-c4ccncc4)nn23)c1  remaining binding (cell-free assay, competition with immobilised ligand; 5 µM): 88%
N#Cc1ccc(Nc2ccc3[nH]c(=O)[nH]c3c2)c(Cl)c1  remaining binding (cell-free assay, competition with immobilised ligand; 1 µM): 95%
CN(C)c1nccc(-c2cnc3ncccn23)n1  remaining binding (binding; 1 µM): 100%
CC(=O)C1=C(C)N(c2cccc(C(F)(F)F)c2)C(=O)N[C@@H]1c1ccc(C#N)nc1  remaining binding (cell-free assay, competition with immobilised ligand; 1 µM): 97.1%
C[C@@H](c1ccc(-n2cnc3c(N)ncnc32)cc1)N1CCc2nn(C)c(Cc3ccccc3)c2C1=O  remaining binding (binding, competition with immobilised ligand; 0.1 µM): 100%
